Assay [1] can be described thus: Antiviral activity against amantadine-resistant Influenza A virus A/California/07/2009 (H1N1) expressing M2 proton channel S31N mutant infected in MDCK cells harboring ST6Gal1 gene assessed as reduction in plaque formation at 10 uM measured after 2 days post infection by crystal violet staining based assay relative to control. Type of assay: functional. Further details: scale not given: the % may be the effect or the level left. A digest of the protocol: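 ST6Gal I-expressing MDCK monolayers infected with ~100 pfu in DMEM/0.5% BSA, 1 h at 4 °C then 1 h at 37 °C; inoculum removed, PBS wash, overlay of DMEM with 1.2% Avicel and NAT (2.0 μg/mL) containing compound at 10 μM; 2-day incubation; plaque formation expressed as percent of DMSO control.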

The test system of assay [2] is Matrix protein 2 (Influenza A virus (A/Udorn/307/1972(H3N2))), P0DOF8 [S31N]. The assay can be described thus: Inhibition of Influenza A virus amantadine-resistant M2 proton channel S31N mutant expressed in Xenopus laevis oocyte at 100 uM at pH 5.5 after 2 mins by two-electrode patch clamp assay relative to control. In short, it runs like this:
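Xenopus laevis oocytes microinjected with RNA for AM2-WT or AM2-S31N; channel activated at pH 5.5; two-electrode voltage clamp current recorded after 2 min exposure to 100 μM compound; expressed as percent current inhibition; three repeats on different oocytes, mean reported.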
For orientation: In patch-clamp work, channel activity is measured electrically.

A short description of assay [3]: (§1) Antiviral activity against amantadine-resistant Influenza A virus A/California/07/2009 (H1N1) expressing M2 proton channel S31N mutant infected in MDCK cells harboring ST6Gal1 gene assessed as reduction in plaque formation measured after 2 days post infection by crystal violet staining based. The class given is functional, cell-based.
Assay [4] deals with Influenza A virus (A/California/07/2009(H1N1)). The assay is described as §1. Type of assay: functional, cell-based.
Assay [5] has the same test system. The assay can be described thus: Antiviral activity against amantadine-resistant Influenza A virus A/California/07/2009 (H1N1) expressing M2 proton channel S31N mutant infected in MDCK cells harboring ST6Gal1 gene assessed as reduction in plaque formation up to 30 uM measured after 2 days post infection by crystal violet staining based. Type of assay: functional, cell-based.

A further assay relates to Influenza A virus. The assay can be described thus: Antiviral activity against multidrug-resistant Influenza A virus A/Switzerland/9715293/2013 (H3N2) expressing M2 proton channel S31N mutant infected in MDCK cells harboring ST6Gal1 gene assessed as reduction in plaque formation measured after 2 days post infection by crystal violet staining based. The class given is functional, cell-based.

Assay [6] can be described thus: Antiviral activity against amantadine/oseltamivir-resistant Influenza A virus A/Washington/29/2009 (H1N1) expressing AM2-S31N/neuraminidase-H275Y mutant infected in MDCK cells harboring ST6Gal1 gene assessed as reduction in plaque formation measured after 2 days post infection by crystal violet staining based. The class given is functional, cell-based.

Each structure is given as a SMILES string. The source made the active and inactive calls. The calls are words filed in the database; no cut-off is given here.

Consider `COc1ccccc1-c1cc(CNC23CC4CC(CC(C4)C2)C3)no1`, for which the Activity in assay [1] was 62.1%. In addition, in assay [2], the inhibition (in general, the drop in the measured response relative to a control, in per cent) is 51.8%.
Regarding `COc1sccc1-c1cc(CNC23CC4CC(CC(C4)C2)C3)no1`, the Activity in assay [1] is 7.2%. The compound further showed an inhibition in assay [2] of 94.2%.
As to `NC(=O)c1ccc(-c2cc(CNC34CC5CC(CC(C5)C3)C4)no2)cc1`, the Activity in assay [1] is recorded as 57.1%. The same compound registered an inhibition in assay [2] of 47.4%.
With `CSc1cccc(-c2cc(CNC34CC5CC(CC(C5)C3)C4)no2)c1`, the Activity in assay [1] is 56.3%. Also, the inhibition in assay [2] was 69.6%.
Take `CSc1ccccc1-c1cc(CNC23CC4CC(CC(O)(C4)C2)C3)no1`: the Activity is 9.2% in assay [1] and “Dose-dependent effect” in assay [4]. Further, in assay [3], the EC50 (as a rule, the concentration at which the effect is half-maximal) was determined as 1200 nM. The compound further displayed an inhibition in assay [2] of 90.6%.
With `OC12CC3CC(C1)CC(NCc1cc(-c4ccccc4Cl)on1)(C3)C2`, the Activity in assay [1] was 8.3%; in assay [4], “Dose-dependent effect”. In addition, the EC50 in assay [3] was found to be 900 nM. In addition, in assay [2], the inhibition was determined as 87.1%.
Regarding `COC(=O)c1ccc(-c2cc(CNC34CC5CC(CC(C5)C3)C4)no2)cc1`, the Activity in assay [1] is 24.1%. In assay [2], the inhibition was 73.6%.
In the case of `Oc1ccccc1-c1cc(CNC23CC4CC(CC(C4)C2)C3)no1`, the Activity was 3.4% in assay [1] and “Dose-dependent effect” in assay [4]. Moreover, the EC50 in assay [3] stood at 500 nM. Also, the inhibition in assay [2] was determined as 71.5%.
`CN(C)c1ccc(-c2cc(CNC34CC5CC(CC(C5)C3)C4)no2)cc1`: the Activity in assay [1] came to 35.7%. The compound also returned an inhibition in assay [2] of 83.2%.
For `c1ccc(-c2cc(CNC34CC5CC(CC(C5)C3)C4)no2)cc1`, the Activity in assay [1] is 13.5%; in assay [4], “Dose-dependent effect”. The EC50 in assay [3] was 300 nM.
On to `c1ccc2c(-c3cc(CNC45CC6CC(CC(C6)C4)C5)no3)cccc2c1`, for which, in assay [1], the Activity worked out at 36.1%. In assay [2], this compound came in with an inhibition of 56.8%.
On to `Clc1cc(-c2cc(CNC34CC5CC(CC(C5)C3)C4)no2)c(Cl)s1`, for which the Activity in assay [1] is 10.1%. This compound also showed an inhibition in assay [2] of 87.7%.
`Clc1cc(-c2cc(CNC34CC5CC(CC(C5)C3)C4)no2)cs1`: the Activity in assay [1] stood at 10.9%. The inhibition in assay [2] turned out to be 87.9%.
Regarding `N#Cc1ccc(-c2cc(CNC34CC5CC(CC(C5)C3)C4)no2)cc1`, in assay [1], the Activity came out at 28%. For the same compound, the inhibition in assay [2] was determined as 72.2%.
Take `COc1ccc(-c2cc(CNC34CC5CC(CC(C5)C3)C4)no2)cn1`: in assay [1], the Activity is given as 21.7%. Besides, the inhibition in assay [2] stood at 58%.
On to `CS(=O)(=O)c1ccccc1-c1cc(CNC23CC4CC(CC(C4)C2)C3)no1`, for which the Activity in assay [1] worked out at 110%. For the same compound, the inhibition in assay [2] was found to be 9.8%.
In the case of `OC12CC3CC(C1)CC(NCc1cc(-c4cc(Cl)sc4Cl)on1)(C3)C2`, the Activity in assay [1] is 13.7%. In addition, in assay [5], the outcome was inactive. This compound displayed an inhibition in assay [2] of 89.9%.
As for `FC(F)(F)Oc1cccc(-c2cc(CNC34CC5CC(CC(C5)C3)C4)no2)c1`, the Activity in assay [1] came to 72.7%. The same compound gave an inhibition in assay [2] of 56.7%.
On to `c1cncc(-c2cc(CNC34CC5CC(CC(C5)C3)C4)no2)c1`, for which the Activity in assay [1] is recorded as 105.5%. The inhibition in assay [2] turned out to be 53%.
The matching figures for `c1ccc(-c2ccc(-c3cc(CNC45CC6CC(CC(C6)C4)C5)no3)cc2)cc1`: 36% and 45.6%.
Take `Clc1ccc(-c2cc(CNC34CC5CC(CC(C5)C3)C4)no2)s1`: the values for the Activity in assay [1] and in assay [4] were 0% and “Dose-dependent effect”, respectively. Moreover, the EC50 (in the assay with Influenza A virus; in assay [6]) was 200 nM in each case. In addition, the inhibition in assay [2] turned out to be 78.8%.

The values above are taken from ChEMBL document CHEMBL3997811.
